From ChEMBL document CHEMBL3407339, “A novel series of thiazolyl-pyrazoline derivatives: synthesis and evaluation of antifungal activity, cytotoxicity and genotoxicity” (Eur J Med Chem, 2015)
In brackets after ≈: the same amount, converted by molar mass.

tested on: Salmonella typhimurium; assay: Mutagenicity in Salmonella typhimurium TA98 at 5 mg/ml after 48 hrs by AMES MPF assay in presence of Sprague-Dawley rat liver microsomal S9 fraction relative to baseline; type: toxicity, organism-based; conditions: salmonella enterica subsp. enterica serovar typhimurium
Procedure, shortened: (§1)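 Ames MPF fluctuation test with TA98/TA100. Overnight cultures (37 °C, 14–16 h) mixed with exposure medium; ±Aroclor-1254-induced rat liver S9 (final 4.5% v/v). Compounds in DMSO, 0.156–5 mg/mL. 90 min exposure at 37 °C, then indicator medium; 48 wells per concentration, 48 h at 37 °C, in triplicate. Yellow wells counted; fold induction over baseline (mean + 1 SD of zero-dose control).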

| Compound | fold change (FC) |
| --- | --- |
| Fc1ccc(C2CC(c3ccc(Cl)s3)=NN2c2nc(-c3ccc(C(F)(F)F)cc3)cs2)cc1 (stereo not drawn) | 0.98 |

tested on: Salmonella typhimurium; assay: Mutagenicity in Salmonella typhimurium TA100 at 2.5 mg/ml after 48 hrs by AMES MPF assay in presence of Sprague-Dawley rat liver microsomal S9 fraction relative to baseline; type: toxicity, organism-based; conditions: salmonella enterica subsp. enterica serovar typhimurium; procedure, shortened: as §1

| Compound | fold change (FC) |
| --- | --- |
| Fc1ccc(C2CC(c3ccc(Cl)s3)=NN2c2nc(-c3ccc(C(F)(F)F)cc3)cs2)cc1 (stereo not drawn) | 2.31 |

tested on: Salmonella typhimurium; assay: Mutagenicity in Salmonella typhimurium TA98 at 0.625 mg/ml after 48 hrs by AMES MPF assay in presence of Sprague-Dawley rat liver microsomal S9 fraction relative to baseline; type: toxicity, organism-based; conditions: salmonella enterica subsp. enterica serovar typhimurium; procedure, shortened: as §1

| Compound | fold change (FC) |
| --- | --- |
| Fc1ccc(C2CC(c3ccc(Cl)s3)=NN2c2nc(-c3ccc(C(F)(F)F)cc3)cs2)cc1 (stereo not drawn) | 1.09 |

tested on: Salmonella typhimurium; assay: Mutagenicity in Salmonella typhimurium TA100 at 0.625 mg/ml after 48 hrs by AMES MPF assay in presence of Sprague-Dawley rat liver microsomal S9 fraction relative to baseline; type: toxicity, organism-based; conditions: salmonella enterica subsp. enterica serovar typhimurium; procedure, shortened: as §1

| Compound | fold change (FC) |
| --- | --- |
| Fc1ccc(C2CC(c3ccc(Cl)s3)=NN2c2nc(-c3ccc(C(F)(F)F)cc3)cs2)cc1 (stereo not drawn) | 2.54 |

tested on: Candida parapsilosis; assay: Antifungal activity against Candida parapsilosis NRLL Y 12696 after 48 hrs by broth microdilution assay; type: functional; conditions: Lodderomyces parapsilosis, NRLL Y 12696, 48 h
Procedure, shortened: (§2)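 Broth microdilution of DMSO stocks serially diluted in sterile water (4 to 0.0039 mg/mL). Yeasts grown on SDA at 37 °C for 24 h, suspended in double-strength PDB at 10⁵ spores/mL. Incubated at 37 °C for 48 h, then sprayed with 0.5% aqueous TTC. MIC = lowest concentration inhibiting visible growth. Ketoconazole reference.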

| Compound | MIC [µg/mL] |
| --- | --- |
| Fc1ccc(C2CC(c3ccc(Cl)s3)=NN2c2nc(-c3ccc(C(F)(F)F)cc3)cs2)cc1 (stereo not drawn) | 500 (≈ 984 µM) |

tested on: Salmonella typhimurium; assay: Mutagenicity in Salmonella typhimurium TA98 at 0.625 mg/ml after 48 hrs by AMES MPF assay in absence of Sprague-Dawley rat liver microsomal S9 fraction relative to baseline; type: toxicity, organism-based; conditions: salmonella enterica subsp. enterica serovar typhimurium; procedure, shortened: as §1

| Compound | fold change (FC) |
| --- | --- |
| Fc1ccc(C2CC(c3ccc(Cl)s3)=NN2c2nc(-c3ccc(C(F)(F)F)cc3)cs2)cc1 (stereo not drawn) | 0.67 |

tested on: Salmonella typhimurium; assay: Mutagenicity in Salmonella typhimurium TA100 at 5 mg/ml after 48 hrs by AMES MPF assay in presence of Sprague-Dawley rat liver microsomal S9 fraction relative to baseline; type: toxicity, organism-based; conditions: salmonella enterica subsp. enterica serovar typhimurium; procedure, shortened: as §1

| Compound | fold change (FC) |
| --- | --- |
| Fc1ccc(C2CC(c3ccc(Cl)s3)=NN2c2nc(-c3ccc(C(F)(F)F)cc3)cs2)cc1 (stereo not drawn) | 2.31 |

tested on: Salmonella typhimurium; assay: Mutagenicity in Salmonella typhimurium TA98 at 0.3125 mg/ml after 48 hrs by AMES MPF assay in absence of Sprague-Dawley rat liver microsomal S9 fraction relative to baseline; type: toxicity, organism-based; conditions: salmonella enterica subsp. enterica serovar typhimurium; procedure, shortened: as §1

| Compound | fold change (FC) |
| --- | --- |
| Fc1ccc(C2CC(c3ccc(Cl)s3)=NN2c2nc(-c3ccc(C(F)(F)F)cc3)cs2)cc1 (stereo not drawn) | 0.33 |

tested on: Salmonella typhimurium; assay: Mutagenicity in Salmonella typhimurium TA100 at 5 mg/ml after 48 hrs by AMES MPF assay in absence of Sprague-Dawley rat liver microsomal S9 fraction relative to baseline; type: toxicity, organism-based; conditions: salmonella enterica subsp. enterica serovar typhimurium; procedure, shortened: as §1

| Compound | fold change (FC) |
| --- | --- |
| Fc1ccc(C2CC(c3ccc(Cl)s3)=NN2c2nc(-c3ccc(C(F)(F)F)cc3)cs2)cc1 (stereo not drawn) | 2.67 |

tested on: Salmonella typhimurium; assay: Mutagenicity in Salmonella typhimurium TA100 at 2.5 mg/ml after 48 hrs by AMES MPF assay in absence of Sprague-Dawley rat liver microsomal S9 fraction relative to baseline; type: toxicity, organism-based; conditions: salmonella enterica subsp. enterica serovar typhimurium; procedure, shortened: as §1

| Compound | fold change (FC) |
| --- | --- |
| Fc1ccc(C2CC(c3ccc(Cl)s3)=NN2c2nc(-c3ccc(C(F)(F)F)cc3)cs2)cc1 (stereo not drawn) | 1.33 |

tested on: Salmonella typhimurium; assay: Mutagenicity in Salmonella typhimurium TA98 at 0.3125 mg/ml after 48 hrs by AMES MPF assay in presence of Sprague-Dawley rat liver microsomal S9 fraction relative to baseline; type: toxicity, organism-based; conditions: salmonella enterica subsp. enterica serovar typhimurium; procedure, shortened: as §1

| Compound | fold change (FC) |
| --- | --- |
| Fc1ccc(C2CC(c3ccc(Cl)s3)=NN2c2nc(-c3ccc(C(F)(F)F)cc3)cs2)cc1 (stereo not drawn) | 0.55 |

tested on: Aspergillus parasiticus; assay: Antifungal activity against Aspergillus parasiticus NRRL 465 after 72 hrs by broth microdilution assay; type: functional; conditions: NRRL 465, 72 h
Procedure, shortened: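 Compounds dissolved in DMSO, diluted in sterile distilled water from 4 to 0.0039 mg/mL. Molds grown on PDA at 25 °C for 5 days, suspended in double-strength PDB at 10⁵ spores/mL. Incubated at 25 °C for 72 h; mycelial growth read under stereo microscope. MIC = lowest concentration inhibiting visible growth. Ketoconazole reference.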

| Compound | MIC [µg/mL] |
| --- | --- |
| Fc1ccc(C2CC(c3ccc(Cl)s3)=NN2c2nc(-c3ccc(C(F)(F)F)cc3)cs2)cc1 (stereo not drawn) | 250 (≈ 492 µM) |

tested on: Salmonella typhimurium; assay: Mutagenicity in Salmonella typhimurium TA100 at 0.3125 mg/ml after 48 hrs by AMES MPF assay in absence of Sprague-Dawley rat liver microsomal S9 fraction relative to baseline; type: toxicity, organism-based; conditions: salmonella enterica subsp. enterica serovar typhimurium; procedure, shortened: as §1

| Compound | fold change (FC) |
| --- | --- |
| Fc1ccc(C2CC(c3ccc(Cl)s3)=NN2c2nc(-c3ccc(C(F)(F)F)cc3)cs2)cc1 (stereo not drawn) | 1 |

tested on: Salmonella typhimurium; assay: Mutagenicity in Salmonella typhimurium TA100 at 1.25 mg/ml after 48 hrs by AMES MPF assay in absence of Sprague-Dawley rat liver microsomal S9 fraction relative to baseline; type: toxicity, organism-based; conditions: salmonella enterica subsp. enterica serovar typhimurium; procedure, shortened: as §1

| Compound | fold change (FC) |
| --- | --- |
| Fc1ccc(C2CC(c3ccc(Cl)s3)=NN2c2nc(-c3ccc(C(F)(F)F)cc3)cs2)cc1 (stereo not drawn) | 3 |

tested on: [Candida] zeylanoides; assay: Antifungal activity against Candida zeylanoides NRLL Y 1774 after 48 hrs by broth microdilution assay; type: functional; conditions: Dujonia zeylanoides, NRLL Y 1774, 48 h; procedure, shortened: as §2

| Compound | MIC [µg/mL] |
| --- | --- |
| Fc1ccc(C2CC(c3ccc(Cl)s3)=NN2c2nc(-c3ccc(C(F)(F)F)cc3)cs2)cc1 (stereo not drawn) | 500 (≈ 984 µM) |

tested on: A549; assay: Antiproliferative activity against human A549 cells after 24 hrs by XTT assay; type: functional, cell-based; conditions: A549, 24 h
Procedure, shortened: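 A549 cells in RPMI and NIH/3T3 cells in DMEM, each with fetal calf serum, antibiotics and 7.5% NaHCO₃, at 37 °C, 5% CO₂. Seeded at 20,000 cells/well, 24 h, then compounds added in medium at 500–3.9 doses (final DMSO <0.1%) for 24 h. XTT read after 3 h at 480 nm (ref 680 nm). IC₅₀ by non-linear regression; triplicates; cisplatin control.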

| Compound | IC50 [µg/mL] |
| --- | --- |
| Fc1ccc(C2CC(c3ccc(Cl)s3)=NN2c2nc(-c3ccc(C(F)(F)F)cc3)cs2)cc1 (stereo not drawn) | > 500 |

tested on: Salmonella typhimurium; assay: Mutagenicity in Salmonella typhimurium TA100 at 1.25 mg/ml after 48 hrs by AMES MPF assay in presence of Sprague-Dawley rat liver microsomal S9 fraction relative to baseline; type: toxicity, organism-based; conditions: salmonella enterica subsp. enterica serovar typhimurium; procedure, shortened: as §1

| Compound | fold change (FC) |
| --- | --- |
| Fc1ccc(C2CC(c3ccc(Cl)s3)=NN2c2nc(-c3ccc(C(F)(F)F)cc3)cs2)cc1 (stereo not drawn) | 2.77 |

tested on: Salmonella typhimurium; assay: Mutagenicity in Salmonella typhimurium TA98 at 0.156 mg/ml after 48 hrs by AMES MPF assay in absence of Sprague-Dawley rat liver microsomal S9 fraction relative to baseline; type: toxicity, organism-based; conditions: salmonella enterica subsp. enterica serovar typhimurium; procedure, shortened: as §1

| Compound | fold change (FC) |
| --- | --- |
| Fc1ccc(C2CC(c3ccc(Cl)s3)=NN2c2nc(-c3ccc(C(F)(F)F)cc3)cs2)cc1 (stereo not drawn) | 0 |
